Screening data: PubChem, several laboratories
This is a sample that favours compounds with a hit; in the whole collection about 2.3% have one here.
TRPC6 inhibitor = mouse TRPC6 channel inhibitors, primary screen, cell-based, HEK293, membrane potential dye. B-score at 10 µM. 310,000 tested, 1.1% active. ACh-evoked depolarization; active compounds read low. AID 2553, 2010;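 active = B-score under library mean minus 3 SD, initial fluorescence not abnormally high, positive integrated signal ratio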;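 also: B-score derived from integrated fluorescence ratio over the kinetic read; more negative B-score means stronger inhibition of depolarization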
DNA FID counter = compounds displacing fluorescent DNA intercalator, primary screen, artefact control for HCV NS3 helicase inhibitor project, biochemical, FID fluorescence; DNA fluorescent intercalator displacement; inhibition, % at 7.9 µM; 290,000 tested, 0.17% active; in the data active = inhibition above about 37%;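 also: 0% = vehicle and 100% = reference compound; higher means more ethidium bromide displaced from hairpin DNA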
TRPC4 PAM = positive allosteric modulators of TRPC4, primary screen, cell-based, mouse TRPC4beta, HEK293 mu-opioid, Fluo-4 calcium; AID 2227, 2009; B-score at 10 µM; DAMGO EC20, Fluo-4 Ca2+ flux; active compounds read high; Short transient receptor potential channel 4 (Mus musculus), Q9QUQ5; 310,000 tested, 0.42% active;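 active = B-score of calcium response area above 5 SD of library B-scores, with initial fluorescence ratio within 5 SD of library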;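 also: B-score of integrated fluorescence ratio over time as area under calcium response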
Target sequence (Q9QUQ5 whole entry, looked up): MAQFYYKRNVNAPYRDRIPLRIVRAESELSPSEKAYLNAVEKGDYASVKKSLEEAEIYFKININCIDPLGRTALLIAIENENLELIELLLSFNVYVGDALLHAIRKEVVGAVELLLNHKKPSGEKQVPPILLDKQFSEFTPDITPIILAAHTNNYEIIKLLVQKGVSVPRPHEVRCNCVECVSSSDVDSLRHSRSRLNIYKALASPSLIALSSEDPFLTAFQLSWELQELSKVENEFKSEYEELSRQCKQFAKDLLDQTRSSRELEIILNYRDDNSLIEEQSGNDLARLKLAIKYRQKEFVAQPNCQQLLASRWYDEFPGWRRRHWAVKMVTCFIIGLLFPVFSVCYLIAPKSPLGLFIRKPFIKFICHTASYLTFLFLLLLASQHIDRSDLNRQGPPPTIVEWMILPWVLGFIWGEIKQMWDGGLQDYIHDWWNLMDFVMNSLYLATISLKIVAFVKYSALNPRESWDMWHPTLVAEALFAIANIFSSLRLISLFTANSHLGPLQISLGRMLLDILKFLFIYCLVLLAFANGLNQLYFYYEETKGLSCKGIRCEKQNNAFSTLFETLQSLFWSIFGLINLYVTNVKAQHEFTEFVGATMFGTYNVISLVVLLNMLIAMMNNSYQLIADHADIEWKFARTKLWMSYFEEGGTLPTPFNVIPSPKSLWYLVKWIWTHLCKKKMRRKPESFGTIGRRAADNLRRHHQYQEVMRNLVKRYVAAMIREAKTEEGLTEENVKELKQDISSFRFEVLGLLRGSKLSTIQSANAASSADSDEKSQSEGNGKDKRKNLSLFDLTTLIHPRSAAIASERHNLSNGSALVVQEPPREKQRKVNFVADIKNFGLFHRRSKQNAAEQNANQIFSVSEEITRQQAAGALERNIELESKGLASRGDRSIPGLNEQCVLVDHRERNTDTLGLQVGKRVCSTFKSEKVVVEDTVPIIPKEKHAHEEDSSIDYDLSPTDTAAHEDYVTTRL
TRPC4 block = inhibitors of mouse TRPC4 channel, primary screen, Fluo4 calcium, HEK293 TRPC4beta/mu-opioid cells. B-score at 10 µM. AID 2247, 2010. Short transient receptor potential channel 4 (Mus musculus), Q9QUQ5. DAMGO-evoked Fluo4 calcium flux; active compounds read low. 300,000 tested, 0.39% active;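 active = B-score over 3 SD under the library average, no early fluorescence shift, positive overall ratio signal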
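Assay system: Stable TRPC4beta/mu-opioid receptor HEK293 cells | Reagent: DAMGO in two steps, submaximal then maximal | Compound dosing: Single concentration per test compound | Signal: Fluo4 Ca2+ flux fluorescence | Evaluation: Per-well B score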
TRPC6 act = mouse TRPC6 channel activators, primary screen, cell-based, HEK293, membrane potential dye; Short transient receptor potential channel 6 (Mus musculus), Q61143; HEK293-TRPC6 membrane potential dye fluorescence; active compounds read high; B-score at 10 µM; 310,000 tested, 0.13% active;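 active = B-score of the integrated fluorescence ratio above library mean plus 3 SD, and starting fluorescence ratio within library mean plus 5 SD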;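 also: higher score means more depolarization so channel activation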
TRPC4 act = activators of mouse TRPC4 channel, primary screen, Fluo4 calcium, HEK293 TRPC4beta/mu-opioid cells; Short transient receptor potential channel 4 (Mus musculus), Q9QUQ5; 310,000 tested, 0.49% active; Fluo4 calcium fluorescence; active compounds read high; B-score at 10 µM; AID 2237, 2010;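 active = B-score above 5 SD of library B-scores, and initial fluorescence ratio not above library mean plus 5 SD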;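 also: positive B-score marks a calcium rise read as TRPC4 activation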
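System – HEK293 cells stably co-expressing mouse TRPC4beta and mu-opioid receptor · Signal – Fluo4 calcium-sensitive dye fluorescence, kinetic, 1 Hz baseline · Benchmarks – buffer (low) and maximal DAMGO (high) · Read-out – B score of integrated fluorescence ratio per well · Incubation – dye loading 45 min room temperature, 110 s kinetic read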
* marks the source's active call; other numbers are inactive results; i = inactive; . = no result shown.

SMILES	TRPC6 inhibitor	DNA FID counter	TRPC4 PAM	TRPC4 block	TRPC6 act	TRPC4 act
O=[N+]([O-])c1ccc(S(=O)(=O)NCCCc2ccccc2)cc1	i	.	57*	i	i	i
COc1ccccc1C(=O)C1CCCN(C(=O)Nc2ccccc2F)C1 (configuration not stated)	i	-9	i	i	i	i
CCOc1ccc(OCC)c(NC(=O)CN2CCN(CC(=O)NC(C)C)CC2)c1	i	-17	i	i	i	i
CCC(=O)NC(C)C(c1cccs1)N1CCN(c2ccccc2)CC1 (configuration not stated)	i	-6	i	i	i	119*
CC(=O)C1=C(O)C(=O)N(Cc2ccco2)C1c1ccc2c(c1)OCO2 (configuration not stated)	i	-2	i	-7*	i	i
COc1ccc(OCC(=O)Nc2ccccc2N2CCN(C)CC2)cc1	i	5	i	-6*	i	i
Cc1cc(N2CCN(C)CC2)nc2ccc(NC(=S)N3CCN(c4ccc(F)cc4)CC3)cc12	i	6	i	i	i	i
O=C(O)c1ccc2c(c1)C(=O)N(c1ccc(Nc3ccccc3)cc1)C2=O	i	-18	i	i	i	i
CCCN(CCC)CCCNS(=O)(=O)c1cc(Br)cc2c1N(C(C)=O)CC2	i	13	i	i	i	62*
CCn1c(N2CCN(C(=S)NCCc3ccccc3)CC2)nc2ccccc21	i	-17	i	i	i	87*
CCOC(=O)c1c(NC(=O)CCNCc2ccco2)sc2c1CCC2	i	13	11*	i	i	i
O=C(NCCCN1CCOCC1)c1ccc(NC(=O)C2COc3ccccc3O2)cc1 (configuration not stated)	i	10	i	-6*	i	78*
Cc1cc2oc(C(=O)N(Cc3ccco3)C3CCS(=O)(=O)C3)cc(=O)c2cc1Cl (configuration not stated)	i	-23	82*	i	i	i
CCOC(=O)C1(CCCc2ccccc2)CCN(Cc2cnc(C)s2)CC1	i	1	i	i	i	74*
CN1CCN(c2ccc(NC(=O)c3ccc(-c4cccc([N+](=O)[O-])c4)o3)cc2)CC1	i	26	i	i	i	167*
O=C(NC1CC1)C1CCN(C(=O)c2ccc(Cl)cc2Cl)CC1	i	-8	i	i	i	i
CCOC(=O)C1(CCOc2ccccc2)CCN(Cc2ccc(O)c(Cl)c2)CC1	i	10	i	i	i	i
Cc1ccc(S(=O)(=O)N2CCN(C(=O)c3cccs3)CC2)c(C)c1	i	-19	11*	i	i	i
COc1ccc(S(=O)(=O)N2CCCCCC2)cc1C(=O)N(C)Cc1ccc(Cl)cc1Cl	i	.	26*	i	i	i
CCCN(CCC)CCNC(=O)C1CC(=O)N(c2ccc(OC)cc2)C1c1ccc(OC)cc1 (configuration not stated)	i	23	i	i	i	43*
CC(C)n1c(NCc2ccccc2O)nc2ccccc21	i	0	i	-6*	i	i
Fc1cccc(Nc2c3c(nc4ccccc24)CCC3)c1	i	-1	i	-7*	i	i
COc1ccc(OC)c(S(=O)(=O)N/N=C\c2c[nH]c3ccccc23)c1	i	-1	i	i	i	i
Cc1ccc(CSc2nccc(-c3c(C)nc4ccccn34)n2)cc1	i	-3	i	i	i	i
Cc1ccc(C2=NN(S(=O)(=O)c3ccccc3)C(c3ccccc3O)C2)cc1 (configuration not stated)	i	-19	13*	i	i	i
SMILES	TRPC6 inhibitor	DNA FID counter	TRPC4 PAM	TRPC4 block	TRPC6 act	TRPC4 act
Cc1ccccc1N1CC(O)(c2ccccc2)[N+]2=C1SCC2 (configuration not stated)	i	2	i	i	i	83*
NC(=Nc1ccccc1)Nc1ccccc1	i	-4	i	i	i	134*
O=C(c1cccs1)N1CCCC(c2nc3c(nnn3Cc3ccccc3)c(=O)[nH]2)C1 (configuration not stated)	i	-33	i	i	i	i
Cc1cc(OCc2cc(C(=O)NCC3(C)COC3)no2)cc(C)c1Cl	i	-43	i	-6*	i	i
Cc1ccc(C(=O)c2no[n+]([O-])c2C(=O)c2ccc(C)cc2)cc1	i	3	29*	i	i	i
COc1ccc2sc3ccccc3c(=O)c2c1	i	-4	i	i	i	i
CN1CCN(NC(=O)Nc2cc(Cl)cc(Cl)c2)CC1	i	4	26*	i	i	i
CCCc1ccc2oc(C(=O)NCCN3CCCC(O)C3)c(C)c2c1 (configuration not stated)	i	21	i	i	i	i
CCCCN(CC)CCCNC(=O)CC1Oc2ccccc2NC1=O (configuration not stated)	i	-1	i	i	i	56*
CC(CN1CCCCC1)OC(=O)c1ccc2c(c1)OCO2 (configuration not stated)	i	3	i	i	i	i
CC(CCC(=O)O)C1CC[C@H]2C3CCC4CC(=O)CCC4(C)[C@H]3CC(=O)C12C (some centres not stated)	i	-50	i	i	i	i
O=C(O)CNC(=O)c1ccc(Oc2c(F)c(F)c(Oc3ccc(C(=O)NCC(=O)O)cc3)c(F)c2F)cc1	i	-24	i	i	i	i
CCN1CCN(c2ccc(S(=O)(=O)N3CCOCC3)cc2NC(=O)CCC(C)C)CC1	i	.	i	i	i	i
CSc1ccc(S(=O)(=O)NCC(=O)OCC(=O)N(C)C2CCCCC2)cc1[N+](=O)[O-]	i	.	i	i	i	i
CC1CCN(C(=O)CCCC(=O)N2CCC(C)CC2)CC1	i	-19	i	i	i	i
Cc1ccc(NC(=S)NC2CC3CCCC(C2)N3Cc2cccs2)cc1 (configuration not stated)	i	15	i	i	i	48*
